Screening results from PubChem BioAssay.
Compounds with a hit are over-represented: about 3.5% of the library has one in this group of screens.
MrgX1 ag: agonists of human MrgX1 receptor | Q96LB2 | MrgX1-HEK293 cells, Fluo-4 calcium fluorescence, agonist mode; stronger effect = higher value | B-score at 10 µM | hit rate 0.44% among 310,000 | AID 588627;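 active means calcium response B-score plate-corrected fluorescence ratio at least 3 library SD, with starting fluorescence B-score inside 5 SD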
Target sequence (Q96LB2 whole entry, looked up): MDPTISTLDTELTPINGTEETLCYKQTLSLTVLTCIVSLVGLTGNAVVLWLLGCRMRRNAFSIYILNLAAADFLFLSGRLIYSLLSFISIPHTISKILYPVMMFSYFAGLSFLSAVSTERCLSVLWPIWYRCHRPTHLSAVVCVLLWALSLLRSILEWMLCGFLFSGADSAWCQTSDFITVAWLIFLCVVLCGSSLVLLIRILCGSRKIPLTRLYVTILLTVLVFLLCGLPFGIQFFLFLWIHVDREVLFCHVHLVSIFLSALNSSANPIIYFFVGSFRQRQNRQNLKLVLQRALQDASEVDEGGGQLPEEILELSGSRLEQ
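Test system: Stable human MrgX1 HEK293 cell line | Schedule: Overnight plating before 1 h dye loading | Read-out basis: Baseline-normalised fluorescence change ratio, B-scored | Detection: Kinetic calcium dye fluorescence, Fluo-4 NW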
RGS4 pot: potentiators or activators of RGS4; HEK293 M3R/inducible RGS4, carbachol calcium flux Fluo4; stronger effect = lower value; B-score at 10 µM; hit rate 0.92% among 310,000;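 active means B-score of the integrated calcium signal more than 4 SD below the library mean, with starting fluorescence not abnormally high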;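 further: negative B-score means reduced calcium response which marks RGS4 activation or potentiation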
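System – HEK293 FlpIn-TREx cells, stable M3R, doxycycline-inducible RGS4 · Reagent – ECmax carbachol challenge · Times – compound preincubation 20 min at room temperature before agonist · Technique – Fluo4 fluorescence kinetic imaging of calcium · Measure – B score of integrated Fluo4 ratio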
MrgX1 PAM: allosterically activates human MrgX1 receptor signaling | AID 588675 | Q96LB2 | hit rate 0.63% among 310,000 | B-score at 10 µM | MrgX1-HEK293, Fluo-4 calcium flux, FDSS; stronger effect = higher value;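 active means plate-corrected calcium response at least 3 library SD above typical, normal starting fluorescence, not activating the receptor alone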;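 further: compound read alongside a low EC10 to EC30 dose of BAM8-22 agonist; peak minus trough fluorescence over baseline measured at the second addition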
RGS4 inh: human RGS4 inhibition; P49798; HEK293 M3R/RGS4 inducible, Fluo-4 calcium flux; stronger effect = higher value; triggered by carbachol at its EC20; B-score at 10 µM; hit rate 0.45% among 310,000; AID 463165;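 active means B-score, a plate-corrected calcium signal, over three deviations above library mean, with baseline fluorescence within five deviations of library mean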;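 further: RGS4 expression induced by doxycycline in cells with stable M3 receptor; B-score is computed from the integrated fluorescence ratio over baseline after carbachol; higher B-score means a larger calcium signal and so more RGS4 inhibition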
Target sequence (P49798 whole entry, looked up): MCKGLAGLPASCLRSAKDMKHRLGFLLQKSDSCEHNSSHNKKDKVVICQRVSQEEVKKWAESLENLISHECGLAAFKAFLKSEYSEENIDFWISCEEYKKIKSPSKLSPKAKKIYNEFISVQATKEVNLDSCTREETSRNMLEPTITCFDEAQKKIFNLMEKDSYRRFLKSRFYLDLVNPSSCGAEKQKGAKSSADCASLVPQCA
MrgX1 antag: antagonists of human MrgX1 receptor | Q96LB2 | MRGX1-HEK293 calcium flux, Fluo-4, BAM8-22 antagonism; stronger effect = lower value | B-score at 10 µM | hit rate 1.3% among 310,000;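 active means calcium-response B-score plate-corrected more than 3 library SD below zero, starting fluorescence within 5 deviations, no agonist response on first addition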;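 further: peak minus trough fluorescence over baseline after final BAM8-22 challenge near maximal dose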
MrgX1 ant reconf: reconfirmed antagonist of human MrgX1 receptor signaling; remaining BAM8-22 calcium response % of control (stronger effect = lower value), % at 10 µM; MrgX1-HEK293, BAM8-22 calcium flux, Fluo-4; stronger effect = lower value; shares compounds with MrgX1 antag; hit rate 19% among 2,300; AID 602420;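 active means remaining agonist calcium response no higher than 100% minus 3 SD of agonist-only control wells, with starting fluorescence near control levels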;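 further: agonist BAM8-22 given at a near maximal EC90 to ECmax level; peak minus minimum fluorescence divided by baseline after agonist addition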
HEK293 Ca flux: counter-screen for MrgX1 antagonists: effect in parental HEK293 cells. fluorescence ratio F(max-min)/F0 at 10 µM. shares compounds with MrgX1 antag. Fluo-4 calcium fluorescence, FDSS. hit rate 2% among 4,000;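 active means duplicate-averaged calcium fluorescence ratio at least three times the standard deviation of buffer wells, a nonspecific response in parental cells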
HEK293 Ca counter: counter-screen for MrgX1 allosteric activators: effect in parental HEK293 cells; parental HEK293 calcium flux, Fluo-4 fluorescence ratio; stronger effect = higher value; hit rate 0.4% among 4,000; AID 624114; shares compounds with MrgX1 antag; fluorescence ratio F(max-min)/F0 at 10 µM;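 active means calcium fluorescence ratio, averaged over duplicates, at least 3 SD of the buffer-well ratio, meaning a nonspecific response in receptor-free cells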;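 further: untransfected parental HEK293 lacking MrgX1 used as counterscreen for MrgX1 allosteric activators; fluorescence change taken during the second addition on a kinetic imager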
HEK293 Ca cntr2: MrgX1 activator counter-screen hit in parental HEK293 cells; shares compounds with MrgX1 antag; Fluo-4 calcium fluorescence (FDSS); stronger effect = higher value; fluorescence ratio F(max-min)/F0 at 10 µM; hit rate 8.7% among 4,000; AID 624115;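 active means calcium fluorescence ratio at least three times the spread of buffer wells, meaning a non-specific response in parental cells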
An asterisk follows results filed as active; i = inactive; / = no result shown.

SMILES	MrgX1 ag	RGS4 pot	MrgX1 PAM	RGS4 inh	MrgX1 antag	MrgX1 ant reconf	HEK293 Ca flux	HEK293 Ca counter	HEK293 Ca cntr2
Cc1[nH]c2ccc(C(=O)O)cc2c1C	i	i	i	i	-8.6*	i	i	i	i
CCN1CCN(C(=O)CCc2nnc3ccc(N4CCN(c5cccc(OC)c5)CC4)nn23)CC1	i	i	i	i	i	/	/	/	/
O=[N+]([O-])c1ccc(N/N=C/c2cccs2)nc1	i	i	i	i	i	/	/	/	/
CCC(C)NCCOc1cccc(Br)c1 (stereo not drawn)	i	i	i	i	-5*	i	i	i	i
COc1ccc(C2=NOC(C(=O)NCCN3CCOCC3)C2)cc1 (stereo not drawn)	i	i	i	i	i	/	/	/	/
CCCCN1C[C@H](O)[C@@H](O)[C@H](O)[C@H]1CO	i	i	i	i	i	/	/	/	/
COC(=O)CCCC1=CC2=C(c3ccccc3)C(=O)C(C)(OC(=O)C3CCCC3)C(=O)C2=CN1C1CCCCC1 (stereo not drawn)	i	i	i	i	i	/	/	/	/
CN(C)S(=O)(=O)c1cccc(NC(=O)c2ccc(COc3ccccc3)cc2)c1	i	-7.2*	i	i	-4.8*	57%*	i	i	i
CCOc1c(OC)cccc1C1CC(=O)Nc2cc3c(cc21)OCCO3 (stereo not drawn)	i	i	i	i	-4.9*	i	i	i	i
Cc1ccc(S(=O)(=O)N2CCC3(CC2)OCCO3)cc1	i	i	i	i	i	/	/	/	/
Cc1cc(C(=O)OCC(=O)N2CCN(c3ccccc3)CC2)c2ccccc2n1	i	i	i	i	-5.5*	i	i	i	i
Cc1ccc(CNc2cnccn2)cc1	i	i	i	i	-6.1*	i	i	i	i
CN1C(=O)/C(=C/c2ccc(OCc3ccc(F)cc3)cc2)N(C)C1=S	i	i	i	i	i	/	/	/	/
Cc1ccc(-c2cnn3c(N4CCOCC4)cc(C)nc23)cc1	i	i	i	i	i	/	/	/	/
CC1(C)C(C=C(Cl)Cl)C1C(=O)N1CCN(c2ccccc2)CC1 (stereo not drawn)	i	i	i	i	-6.6*	i	i	i	i
Cc1ccc(CC(=O)NCC(O)c2ccccc2)cc1 (stereo not drawn)	i	i	i	i	i	/	/	/	/
COc1ccc(N2CC(C(=O)Nc3ccccc3N3CCCC3)CC2=O)c(OC)c1 (stereo not drawn)	i	i	i	i	-5.8*	i	i	i	i
CCOC(=O)Cn1cc(C(=O)C(C)(C)C)c2ccccc21	i	i	i	i	-4.9*	i	i	i	i
CN(C)c1ccc(C=C2C(=O)OC(C)(C)OC2=O)cc1	i	i	i	i	i	/	/	/	/
Oc1c(Br)cc(Br)cc1C=Nc1cccc2ncccc12	i	i	i	i	-7.1*	83%*	i	i	i
CCc1ccc(N2CC(C(=O)Nc3ccc4c(c3)OCCO4)CC2=O)cc1 (stereo not drawn)	i	i	i	i	i	/	/	/	/
Cc1cc(NC(=O)CSc2nc3c(c(-c4cccnc4)c2C#N)CCC3)no1	i	i	i	i	-5.3*	i	i	i	i
COc1ccc(/C=N/n2c(N)nc3ccccc32)cc1OC	i	/	i	/	-8.6*	i	i	i	i
Clc1ccc(C(c2ccccc2)N2CCNCC2)cc1 (stereo not drawn)	i	i	i	i	-6.3*	i	i	i	i
CCNC(=S)NNC(=O)c1cc(-c2ccc(OCC)cc2)nc2ccccc12	i	i	i	i	i	/	/	/	/
SMILES	MrgX1 ag	RGS4 pot	MrgX1 PAM	RGS4 inh	MrgX1 antag	MrgX1 ant reconf	HEK293 Ca flux	HEK293 Ca counter	HEK293 Ca cntr2
CCCCNc1nc(CC(C)=O)ns1	i	i	i	i	-6.6*	i	i	i	i
O=C(NCCO)c1ccc2[nH]c3c(c2c1)CCCC3	i	i	i	i	-6.5*	i	i	i	i
Cc1cccc(N2CCN(C(=O)c3cccc(N4C(=O)C5C6C=CC(C6)C5C4=O)c3)CC2C)c1 (stereo not drawn)	i	i	i	i	i	/	/	/	/
Clc1c(Cl)c(Cl)c2n[nH]nc2c1Cl	i	i	i	i	-7*	i	i	i	i
Cc1ncsc1C(=O)N1CCCC(CNS(=O)(=O)c2cccs2)C1 (stereo not drawn)	i	i	i	i	i	/	/	/	/
Cc1ccc2c(c1)sc(-c1ccc(N(C)C)cc1)[n+]2C	i	i	i	i	-11*	i	0.66*	i	i
NC(=O)c1ccc(NC(=O)C2CCCO2)cc1 (stereo not drawn)	i	i	i	i	-5.9*	i	i	i	i
CC(/C=N/n1c(-c2cccnc2)n[nH]c1=S)=C\c1ccccc1	i	i	i	i	i	/	/	/	/
O=C(Nc1ccc(-c2ccccc2)cc1)c1ccccc1	i	i	i	i	i	/	/	/	/
Cc1cc2nc(=O)c(/C=C3\C=Nc4ccccc43)c(N)n2o1	i	i	i	i	i	/	/	/	/
COc1cc(NC(=S)NC(=O)c2ccc(C(C)(C)C)cc2)ccc1NC(=O)c1cccs1	i	i	i	i	-6.2*	81%*	i	i	i
Cc1c(C(=O)NCc2ccccn2)oc2ccccc12	i	i	i	i	i	/	/	/	/
Cc1ccc(-n2ncc(-c3nn[nH]n3)c2N)cc1	i	i	i	i	i	/	/	/	/
COc1ccc(OC)c(CNS(=O)(=O)c2cn(C)cn2)c1	i	i	i	i	-4.5*	i	i	i	i
